From ChEMBL document CHEMBL1148382, “Synthesis and structure-activity relationship for a novel class of potent and selective carbamoyl-triazole based inhibitors of hormone sensitive lipase” (J Med Chem, 2004)

Legend:
[1] = biological target: T1, Hepatic triacylglycerol lipase (Homo sapiens, UniProt P11150); test: Compound was tested to inhibit hepatic lipase (HL)
T1 sequence (P11150 whole entry): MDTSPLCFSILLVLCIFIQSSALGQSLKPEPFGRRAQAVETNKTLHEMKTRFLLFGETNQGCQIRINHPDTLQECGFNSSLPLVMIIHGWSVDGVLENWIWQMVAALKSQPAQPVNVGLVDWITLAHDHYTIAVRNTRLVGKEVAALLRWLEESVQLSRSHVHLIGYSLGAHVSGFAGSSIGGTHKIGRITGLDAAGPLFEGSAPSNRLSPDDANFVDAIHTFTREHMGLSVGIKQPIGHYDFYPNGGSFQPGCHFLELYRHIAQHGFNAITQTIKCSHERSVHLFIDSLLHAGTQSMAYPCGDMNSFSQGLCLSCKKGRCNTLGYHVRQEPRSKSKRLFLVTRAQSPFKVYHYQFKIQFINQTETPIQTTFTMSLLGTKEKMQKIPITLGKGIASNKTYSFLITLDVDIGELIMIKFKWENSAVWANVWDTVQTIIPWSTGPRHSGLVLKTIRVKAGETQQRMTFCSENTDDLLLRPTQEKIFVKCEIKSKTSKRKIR
In short: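 Emulsion assay with a fluorochrome (NBD)-labeled triacylglyceride in phosphatidylcholine/phosphatidylinositol 3:1 micelles, diluted in PED-BSA buffer pH 7.0. HL (1 μg/mL) and inhibitor in DOC buffer (10 mM TRIS-HCl pH 8.5, 5 mM deoxycholate) preincubated 70 min at 25 °C, then added with NaCl and TRIS pH 8.5. Fluorescence (ex 450/em 545 nm) read at 0 and 120 min, 37 °C. Inhibitor top concentration 100 μM, six 5-fold dilutions, duplicates; sigmoidal variable-slope IC50 fit.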

[2] = biological target: Lipoprotein lipase (Bos taurus) (UniProt P11151); test: Compound was tested to inhibit lipoprotein lipase (LPL)
[3] = biological target: Cholinesterase (Homo sapiens, UniProt P06276); test: Inhibitory concentration against butyrylcholinesterase.
[4] = biological target: T2, Acetylcholinesterase (Homo sapiens, UniProt P22303); test: Inhibitory concentration against acetylcholinesterase
[5] = biological target: T3, Pancreatic triacylglycerol lipase (Homo sapiens, UniProt P16233); test: Compound was tested to inhibit pancreatic lipase (PL)
T3 sequence (P16233 whole entry): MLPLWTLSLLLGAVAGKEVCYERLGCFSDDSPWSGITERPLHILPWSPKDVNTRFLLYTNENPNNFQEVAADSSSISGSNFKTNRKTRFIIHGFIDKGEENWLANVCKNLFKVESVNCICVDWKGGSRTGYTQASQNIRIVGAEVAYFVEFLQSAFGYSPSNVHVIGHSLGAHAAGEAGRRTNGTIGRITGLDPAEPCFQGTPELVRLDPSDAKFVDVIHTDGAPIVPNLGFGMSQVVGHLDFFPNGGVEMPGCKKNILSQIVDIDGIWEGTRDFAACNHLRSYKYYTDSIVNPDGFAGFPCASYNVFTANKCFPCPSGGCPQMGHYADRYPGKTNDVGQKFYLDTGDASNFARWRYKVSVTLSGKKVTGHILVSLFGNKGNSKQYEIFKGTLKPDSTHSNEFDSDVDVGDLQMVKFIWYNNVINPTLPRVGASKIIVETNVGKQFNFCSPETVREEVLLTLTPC
In short: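 PL (1 μg/mL) plus colipase (5 μg/mL) preincubated with inhibitor 40 min at 25 °C. Then combined with TRIS buffer pH 8.0 (NaCl, 1 mM NaTDC) and labeled triacylglyceride emulsion prepared in TRIS pH 8.0 with 8 mM NaTDC, 0.3 M NaCl, 2 mM CaCl2. Fluorescence (ex 450/em 545 nm) read at 0 and 60 min, 37 °C. Six concentrations from 100 μM in 5-fold steps, duplicates; sigmoidal IC50 fit.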

[6] = biological target: T4, Hormone-sensitive lipase (Homo sapiens, UniProt Q05469); test: Inhibition of hormone sensitive lipase (HSL).
T4 sequence (Q05469 whole entry): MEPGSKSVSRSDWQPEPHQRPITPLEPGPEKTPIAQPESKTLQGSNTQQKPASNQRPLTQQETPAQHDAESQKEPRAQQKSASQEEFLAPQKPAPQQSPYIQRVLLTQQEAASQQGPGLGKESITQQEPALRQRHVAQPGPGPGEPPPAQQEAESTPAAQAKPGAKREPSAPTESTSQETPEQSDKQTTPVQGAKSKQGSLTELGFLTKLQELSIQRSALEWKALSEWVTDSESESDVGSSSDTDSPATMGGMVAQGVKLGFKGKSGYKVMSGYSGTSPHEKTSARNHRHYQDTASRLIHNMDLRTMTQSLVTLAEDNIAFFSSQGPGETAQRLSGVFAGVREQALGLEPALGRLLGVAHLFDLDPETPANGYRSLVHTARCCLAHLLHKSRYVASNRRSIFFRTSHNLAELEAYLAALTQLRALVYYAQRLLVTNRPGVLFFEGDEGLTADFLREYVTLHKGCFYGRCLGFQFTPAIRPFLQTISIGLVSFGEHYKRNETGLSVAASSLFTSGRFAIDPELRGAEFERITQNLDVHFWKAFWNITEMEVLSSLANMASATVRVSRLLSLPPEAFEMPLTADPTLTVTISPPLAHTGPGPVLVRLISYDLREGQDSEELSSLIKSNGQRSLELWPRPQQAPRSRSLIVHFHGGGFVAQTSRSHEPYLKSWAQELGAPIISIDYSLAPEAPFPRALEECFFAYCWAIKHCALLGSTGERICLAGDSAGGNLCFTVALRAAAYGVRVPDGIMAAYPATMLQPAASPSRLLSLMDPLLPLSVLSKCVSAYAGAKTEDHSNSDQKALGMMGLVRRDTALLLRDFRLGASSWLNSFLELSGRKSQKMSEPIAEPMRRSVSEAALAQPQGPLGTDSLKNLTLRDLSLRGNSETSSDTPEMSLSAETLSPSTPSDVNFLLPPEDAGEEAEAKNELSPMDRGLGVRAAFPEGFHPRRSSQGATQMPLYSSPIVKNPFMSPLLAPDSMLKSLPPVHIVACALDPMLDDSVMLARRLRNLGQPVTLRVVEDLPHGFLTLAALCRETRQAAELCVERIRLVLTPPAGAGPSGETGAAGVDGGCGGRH

[7] = biological target: T2, Acetylcholinesterase; test: Inhibitory concentration against acetylcholinesterase; non classical inhibitor, maximum HSL inhibition of […]%

T2 sequence (P22303 whole entry): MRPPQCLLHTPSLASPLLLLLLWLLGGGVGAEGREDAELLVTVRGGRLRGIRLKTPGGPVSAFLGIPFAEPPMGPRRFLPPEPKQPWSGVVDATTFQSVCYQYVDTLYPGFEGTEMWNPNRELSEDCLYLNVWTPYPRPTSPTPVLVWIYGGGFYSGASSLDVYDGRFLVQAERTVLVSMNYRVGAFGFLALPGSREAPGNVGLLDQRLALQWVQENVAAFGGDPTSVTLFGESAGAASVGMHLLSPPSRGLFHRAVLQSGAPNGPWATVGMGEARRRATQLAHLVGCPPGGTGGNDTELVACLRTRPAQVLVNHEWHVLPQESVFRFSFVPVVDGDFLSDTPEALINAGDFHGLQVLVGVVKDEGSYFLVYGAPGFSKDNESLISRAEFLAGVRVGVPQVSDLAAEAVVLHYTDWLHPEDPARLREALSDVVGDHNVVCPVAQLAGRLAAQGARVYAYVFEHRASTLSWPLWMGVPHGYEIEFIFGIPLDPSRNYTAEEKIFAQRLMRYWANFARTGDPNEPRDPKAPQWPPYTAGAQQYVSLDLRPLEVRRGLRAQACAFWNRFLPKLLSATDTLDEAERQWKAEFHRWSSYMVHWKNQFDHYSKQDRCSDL
Chain of Cholinesterase (P06276 whole entry): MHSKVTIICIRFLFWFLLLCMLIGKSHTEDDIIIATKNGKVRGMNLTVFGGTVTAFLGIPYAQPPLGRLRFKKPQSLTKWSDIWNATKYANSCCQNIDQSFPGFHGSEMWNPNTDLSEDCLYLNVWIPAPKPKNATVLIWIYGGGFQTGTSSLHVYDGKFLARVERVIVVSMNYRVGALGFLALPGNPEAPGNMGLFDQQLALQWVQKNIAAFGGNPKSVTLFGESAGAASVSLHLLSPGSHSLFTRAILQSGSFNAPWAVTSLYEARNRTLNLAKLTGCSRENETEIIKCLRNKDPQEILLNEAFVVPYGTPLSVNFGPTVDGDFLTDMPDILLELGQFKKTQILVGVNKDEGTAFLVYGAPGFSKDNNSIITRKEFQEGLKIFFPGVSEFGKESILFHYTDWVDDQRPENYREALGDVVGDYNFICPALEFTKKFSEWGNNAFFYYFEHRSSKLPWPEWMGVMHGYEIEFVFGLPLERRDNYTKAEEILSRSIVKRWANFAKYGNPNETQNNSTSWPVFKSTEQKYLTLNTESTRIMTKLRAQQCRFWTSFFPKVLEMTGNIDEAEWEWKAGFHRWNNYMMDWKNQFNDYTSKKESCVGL
Chain of Lipoprotein lipase (Bos taurus) (P11151 whole entry, looked up): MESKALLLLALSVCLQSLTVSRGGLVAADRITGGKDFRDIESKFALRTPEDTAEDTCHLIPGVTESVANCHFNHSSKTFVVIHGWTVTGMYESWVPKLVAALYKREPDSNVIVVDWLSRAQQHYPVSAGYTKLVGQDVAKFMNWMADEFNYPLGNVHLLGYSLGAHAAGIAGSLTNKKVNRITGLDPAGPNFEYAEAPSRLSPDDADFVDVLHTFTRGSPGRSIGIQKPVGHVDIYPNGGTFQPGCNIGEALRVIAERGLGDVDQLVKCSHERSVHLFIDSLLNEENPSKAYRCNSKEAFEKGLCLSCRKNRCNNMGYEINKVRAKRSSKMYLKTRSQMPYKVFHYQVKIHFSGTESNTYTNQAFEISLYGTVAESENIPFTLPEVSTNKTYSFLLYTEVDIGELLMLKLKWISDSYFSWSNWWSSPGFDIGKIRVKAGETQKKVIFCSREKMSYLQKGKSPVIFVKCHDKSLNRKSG

Compound	IC50 [1] [nM]	IC50 [2] [nM]	IC50 [3] [nM]	IC50 [4] [nM]	IC50 [5] [nM]	IC50 [6] [nM]	IC50 [7]
CSc1nc(-c2ccc(OC(F)(F)F)cc2)nn1C(=O)N(C)c1ccccc1	> 50000	> 50000	> 50000	> 50000	> 50000	250	–
CSc1nc(-c2ccc(Cl)cc2)nn1C(=O)N(C)C	–	–	< 10	100	–	20	–
CSc1nc(/C=C/c2ccccc2)nn1C(=O)N(C)C	–	–	370	< 10	–	> 50000	–
CCCSc1nc(-c2ccc(Cl)cc2)nn1C(=O)N(C)C	–	–	100	300	–	60	–
Cc1ccc(-c2nc(SCC(F)(F)F)n(C(=O)N(C)C)n2)cc1	–	–	460	200	–	600	–
Cc1c(C(C)C)c(=O)on1C(=O)N1CCC[C@H](C)C1	> 50000	> 50000	> 50000	17000	> 50000	170	–
CCCCCCSc1nc(-c2ccc(Cl)cc2)nn1C(=O)N1CCCCC1	–	–	> 50000	< 10	–	> 50000	–
CSc1nc(-c2ccc3ccccc3c2)nn1C(=O)N(C)C	–	–	130	50	–	2000	–
COc1ccc(-c2nc(SC)n(C(=O)N(C)C)n2)cc1	–	–	410	800	–	900	–
CCCCCCSc1nc(-c2ccc(Cl)cc2)nn1C(=O)N1CCOCC1	–	–	> 50000	> 50000	–	> 50000	–
CSc1nc(-c2ccc(Cl)cc2)nn1C(=O)N1CCOCC1	–	–	14000	> 50000	–	2000	–
CCCCCCSc1nc(-c2ccc(C)cc2)nn1C(=O)N(C)c1ccccc1	–	–	–	> 50000	–	700	–
CN(C(=O)n1nc(-c2ccc(Cl)cc2)nc1SCC(F)(F)F)c1ccccc1	> 50000	> 50000	> 50000	> 50000	> 50000	170	–
CCCCCCSc1nc(-c2ccc(C)cc2)nn1C(=O)N(C)C	–	–	300	200	–	> 50000	–
CSc1nc(-c2ccc(-c3ccccc3)cc2)nn1C(=O)N(C)C	–	–	230	560	–	1500	–
CSc1nc(-c2ccc(Cl)cc2)nn1C(=O)N1CCCCC1	–	–	900	26	–	100	–

Compound	IC50 [1] [nM]	IC50 [2] [nM]	IC50 [3] [nM]	IC50 [4] [nM]	IC50 [5] [nM]	IC50 [6] [nM]	IC50 [7]
CSc1nc(-c2ccc(C)cc2)nn1C(=O)N1CCOCC1	–	–	2000	> 50000	–	4000	–
CCCCCCSc1nc(-c2ccc(Cl)cc2)nn1C(=O)N(C)c1ccccc1	–	–	–	> 50000	–	400	–
CCSc1nc(-c2ccc(Cl)cc2)nn1C(=O)N(C)C	–	–	50	56	–	210	–
O=C(N1CCOCC1)n1nc(-c2ccc(Cl)cc2)nc1SCC(F)(F)F	–	–	> 50000	> 50000	–	9000	–
CSc1nc(-c2ccc(Cl)cc2)nn1C(=O)N(C)c1ccccc1	–	–	–	1400	–	160	–
CSc1nc(-c2ccc(C)cc2)nn1C(=O)N(C)c1ccccc1	–	–	–	2400	–	100	–
CCSc1nc(-c2ccc(OC)cc2)nn1C(=O)N(C)c1ccccc1	–	–	–	1100	–	300	–
CSc1nc(-c2ccc(C)cc2)nn1C(=O)N(C)C	–	–	200	800	–	30	–
CN(C(=O)n1nc(-c2ccc(Cl)cc2)nc1SCC1CC1)c1ccccc1	–	–	–	–	–	62	Non classical inhibitor
CSc1nc(-c2ccc(OC(F)(F)F)cc2)nn1C(=O)N(C)C	–	–	200	800	–	100	–
COc1nn(-c2ccc(NC(=O)c3ccc(C(C)(C)C)cc3)cc2)c(=O)o1	1800	200	> 50000	> 50000	> 10000	23	–
CCSc1nc(-c2ccc(OC)cc2)nn1C(=O)N1CCOCC1	–	–	4000	> 50000	–	9000	–
O=C(N1CCCCC1)n1nc(-c2ccc(Cl)cc2)nc1SCC1CC1	–	–	900	100	–	200	–
CCOc1nn(-c2cccc(OCc3ccccc3)c2)c(=O)o1	15000	> 10000	920	750	> 10000	1100	–
CSc1nc(-c2ccc(C(F)(F)F)cc2)nn1C(=O)N(C)C	–	–	100	500	–	100	–
O=C(N1CCCCC1)n1nc(-c2ccc(Cl)cc2)nc1SCC(F)(F)F	–	–	1000	300	–	400	–
